High-throughput results: PubChem BioAssay, Broad Institute
KDM4C inh – blocks human GASC-1 (KDM4C) demethylase activity | Q9H3R0 | GST-KDM4C 2-372, H3K9me3 peptide, LANCE TR-FRET | inhibition, % at 12.5 µM | hit rate 0.15% among 96,000;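 active means mean replicate inhibition above about 25%, with at least 55% of replicates also reaching it, limit read from the data, passing the limit was not always enough; inconclusive means only one of those two conditions met; inactive means neither condition met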
Target sequence (Q9H3R0 2-372 limits assumed): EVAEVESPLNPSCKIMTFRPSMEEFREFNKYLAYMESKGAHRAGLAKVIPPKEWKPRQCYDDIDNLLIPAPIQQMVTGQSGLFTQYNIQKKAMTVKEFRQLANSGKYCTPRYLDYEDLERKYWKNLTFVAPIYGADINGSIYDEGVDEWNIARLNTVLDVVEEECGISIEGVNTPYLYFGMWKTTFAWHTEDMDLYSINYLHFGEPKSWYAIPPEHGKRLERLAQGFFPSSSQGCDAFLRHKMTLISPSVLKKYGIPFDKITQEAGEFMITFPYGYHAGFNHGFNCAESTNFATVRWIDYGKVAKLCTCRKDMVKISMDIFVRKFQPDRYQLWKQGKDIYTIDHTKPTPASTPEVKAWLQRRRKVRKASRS
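Test system: N-terminal GST-fused human GASC-1 (KDM4C) fragment, residues 2-372; quantity: GASC-1 enzyme at 10 nM final in reaction; dosing: single dose; schedule: 30 min demethylation and 1 h detection at room temperature; signal: LANCE TR-FRET, excitation 340 nm, emissions 618 and 671 nm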
T cruzi growth-1 – blocks T. cruzi growth in NIH3T3 culture; inhibition, % at 8.34 µM; T. cruzi beta-gal in NIH3T3, GalScreen luminescence, 90 h; hit rate 5.9% among 77,000; AID 624255;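 active means mean inhibition above about 93%, with at least 55% of replicates each passing it, limit read from the data, passing the limit was not always enough; inconclusive means only one of those two conditions holds; inactive means neither condition holds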
IDH1 mut inh – blocks human IDH1 R132H reductase activity. inhibition, % at 10 µM. diaphorase/resazurin fluorescence, 60 min. O75874. hit rate 0.18% among 70,000; in the data active means inhibition above about 34%; inconclusive means no clear call, values can overlap the other calls; inactive means below about 11%;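 further: 0% = DMSO and 100% = no enzyme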
Target sequence (O75874 whole entry R132H): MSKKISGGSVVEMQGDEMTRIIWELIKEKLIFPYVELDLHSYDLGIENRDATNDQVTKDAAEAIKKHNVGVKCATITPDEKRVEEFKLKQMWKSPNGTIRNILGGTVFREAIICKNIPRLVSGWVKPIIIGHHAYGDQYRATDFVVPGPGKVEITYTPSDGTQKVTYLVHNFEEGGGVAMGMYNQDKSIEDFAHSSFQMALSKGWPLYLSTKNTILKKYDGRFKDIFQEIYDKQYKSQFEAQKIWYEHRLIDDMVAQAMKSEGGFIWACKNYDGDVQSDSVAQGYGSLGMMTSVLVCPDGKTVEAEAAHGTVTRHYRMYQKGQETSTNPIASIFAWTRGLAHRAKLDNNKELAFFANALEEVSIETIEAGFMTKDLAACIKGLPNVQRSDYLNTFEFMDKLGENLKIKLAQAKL
Pf Dd2 inh – blocks growth of Plasmodium falciparum Dd2 parasites. P. falciparum Dd2 growth, SYBR Green, 72 h; active compounds read low. activity change, % at 10 µM. hit rate 2.3% among 94,000; in the data active means activity change below about -80%; inconclusive means no clear call, values can overlap the other calls
T cruzi growth-2 – inhibitors of T. cruzi proliferation; shares compounds with T cruzi growth-1; T. cruzi beta-gal in NIH3T3, GalScreen luminescence, 90 h; inhibition, % at 8.35 µM; hit rate 72% among 5,600; AID 651739;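 active means mean replicate inhibition above about 95% and at least 55% of replicates individually reaching it, limit read from the data; inconclusive means only one of the two criteria is met; inactive means neither criterion is met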
T cruzi growth-3 – Trypanosoma cruzi proliferation inhibition; shares compounds with T cruzi growth-1; T. cruzi beta-gal in NIH3T3, GalScreen luminescence, 90 h; inhibition, % at 2.09 µM; hit rate 21% among 5,600; AID 651740;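 active means mean inhibition above about 95%, with at least 55% of replicates also reaching it, limit read from the data; inconclusive means meets just one of the two conditions; inactive means meets neither condition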;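 further: plate controls were neutral control median for no effect and positive control median for full effect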
3T3 cytotox – kills mouse NIH/3T3 fibroblasts. shares compounds with T cruzi growth-1. NIH/3T3 viability, CellTiter-Glo ATP luminescence, 90 h. cytotoxicity (signal decrease), % at 8.35 µM. hit rate 14% among 5,600;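 active means mean signal decrease across replicates above about 35% based on untreated-well scatter, with enough replicates individually passing, limit read from the data; inconclusive means no rule stated though some were filed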;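 further: 0% = median of neutral control wells and 100% = median of positive control wells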
NIH3T3 tox 2 – kills mouse NIH/3T3 fibroblasts. NIH/3T3 viability, CellTiter-Glo ATP luminescence, 90 h. inhibition, % at 24.9 µM. AID 651744. shares compounds with T cruzi growth-1. hit rate 56% among 5,600;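 active means mean loss of cell viability signal at or above a set limit, and enough replicates individually reaching it; inconclusive means meets only the mean limit or only the replicate share; inactive means meets neither condition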;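 further: 0% = median of neutral control wells and 100% = median of positive control wells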
Starred values were filed as active, the others as inactive; ? = inconclusive; nt = no result shown. Shown are actives, neighbours in structure and some others; about 5.8% of the full set was active somewhere.

SMILES	KDM4C inh	T cruzi growth-1	IDH1 mut inh	Pf Dd2 inh	T cruzi growth-2	T cruzi growth-3	3T3 cytotox	NIH3T3 tox 2
C[C@H]1CN([C@@H](C)CO)C(=O)c2cc(C3=CCCCC3)cnc2O[C@H]1CN(C)Cc1cccc(F)c1	-1.5	110.3*	-0.4	-4.1	105.4*	5.9	21.9	34.7*
C[C@H](CO)N1C[C@H](C)[C@H](CN(C)Cc2ccccc2)Oc2ncc(C#CC3(O)CCCC3)cc2C1=O	1.3	101.7*	-0.5	-4.4	45.8	41.9	9.5	18.6
C[C@H](CO)N1C[C@H](C)[C@H](CN(C)C(=O)Nc2ccccc2)Oc2cc(C#Cc3ccccc3)ccc2S1(=O)=O	-0.6	118.0*	1.0	-69.9	106.6*	81.4	20.6	13.9
C[C@@H]1CN([C@H](C)CO)S(=O)(=O)c2ccc(C#CCN(C)C)cc2O[C@H]1CN(C)C(=O)C1CC1	0.4	89.5*	nt	-12.1	?	80.4	-11.0	-2.3
COC(=O)c1cc(C)cc(O)c1C(=O)c1c(O)cccc1O	nt	nt	7.7	nt	nt	nt	nt	nt
Cc1ccc(S(=O)(=O)N(C)C[C@H]2OCCCC[C@H](C)Oc3ccc(NS(=O)(=O)c4ccc(F)cc4)cc3C(=O)N([C@@H](C)CO)C[C@@H]2C)cc1	-1.4	114.6*	nt	-70.9	104.4*	83.8	-21.9	-23.0
O=C(C1CCCC1)N1CCCCN2[C@H](CO)[C@@H](c3ccc(-c4ccncc4)cc3)[C@H]2C1	nt	?	nt	45.2	55.2	36.0	10.7	18.6
COC(=O)c1sc(NC(=O)COc2ccc(C(C)C)cc2)c(C#N)c1C	nt	nt	0.1	nt	nt	nt	nt	nt
C[C@@H]1CN([C@@H](C)CO)S(=O)(=O)c2ccc(C#C[C@@H](C)O)cc2O[C@@H]1CN(C)Cc1ccncc1	-2.1	56.6	nt	-17.2	nt	nt	nt	nt
O=C(CC1(O)C(=O)N(Cc2cccc3ccccc23)c2ccccc21)c1ccco1 (stereo unspecified)	nt	nt	-0.4	nt	nt	nt	nt	nt
Cc1ccc(NC(=O)Cn2cnc3ccccc3c2=O)cc1C	nt	nt	1.3	nt	nt	nt	nt	nt
Cc1ccc(NC(=O)CSc2nc3ccccc3c(=O)n2-c2cccc(C(F)(F)F)c2)c(C)c1	nt	nt	-0.2	nt	nt	nt	nt	nt
COc1cccc(CO)c1OCC(=O)Nc1ccc(F)cc1	nt	nt	-0.2	nt	nt	nt	nt	nt
C[C@@H]1CCCCO[C@@H](CN(C)C)[C@H](C)CN([C@@H](C)CO)C(=O)c2cc(NC(=O)c3ccncc3)ccc2O1	1.5	99.9*	3.5	28.5	-11.3	-37.9	-8.9	-4.5
CS(=O)(=O)N(CC(=O)Nc1ccccc1C(=O)O)c1ccc(F)cc1	nt	nt	-0.8	nt	nt	nt	nt	nt
C[C@@H]1CN([C@H](C)CO)C(=O)c2cc(NC(=O)Nc3ccc(F)cc3)ccc2O[C@@H](C)CCCCO[C@@H]1CN(C)S(=O)(=O)c1ccccc1	16.8	102.5*	10.0	-82.3*	83.5	-13.2	-13.4	-3.4
CC(C)(C)C1CCc2c(sc(NC(=O)COc3ccccc3Cl)c2C(N)=O)C1 (stereo unspecified)	nt	nt	0.3	nt	nt	nt	nt	nt
N#Cc1cccc(-c2ccc([C@H]3[C@@H](CO)N4CCCCN(Cc5ccccc5F)C[C@@H]34)cc2)c1	-1.9	99.4*	nt	21.7	103.9*	77.4	13.8	97.1*
CC(C)CC#Cc1ccc2c(c1)O[C@@H](CN(C)C(=O)Nc1ccccc1)[C@@H](C)CN([C@H](C)CO)S2(=O)=O	-2.7	129.4*	0.1	-68.5	102.4*	71.9	24.3	94.8*
C[C@H](NC(=O)C[C@H]1C[C@@H]2c3cc(NC(=O)Nc4ccc(C(F)(F)F)cc4)ccc3O[C@@H]2[C@H](CO)O1)c1ccccc1	-1.4	?	0.0	-25.5	101.9*	11.5	47.7*	70.7*
O=C1c2cccc3cccc(c23)C(=O)N1CCc1cnc[nH]1	nt	nt	3.9	nt	nt	nt	nt	nt
COc1ccc(NC(=O)Nc2ccc3c(c2)C(=O)N([C@@H](C)CO)C[C@@H](C)[C@H](CN(C)Cc2ccc(Cl)c(Cl)c2)OCCCC[C@H](C)O3)cc1	0.7	97.4*	1.7	39.9	98.7*	102.5*	18.3	21.1
N#Cc1c(C(F)(F)F)cc(-c2ccc(Br)cc2)nc1SCCC(=O)O	nt	nt	0.1	nt	nt	nt	nt	nt
COc1cccc(S(=O)(=O)N[C@H]2CC[C@@H](CCNC(=O)Cc3ccncc3)O[C@@H]2CO)c1	0.0	14.7	-0.4	2.0	nt	nt	nt	nt
COC(=O)c1nnn(CC(=O)N(Cc2ccccc2)c2ccc(Br)cc2)c1C(=O)OC	nt	nt	0.3	nt	nt	nt	nt	nt
SMILES	KDM4C inh	T cruzi growth-1	IDH1 mut inh	Pf Dd2 inh	T cruzi growth-2	T cruzi growth-3	3T3 cytotox	NIH3T3 tox 2
COc1ccc(S(=O)(=O)N(C)C[C@@H]2Oc3c(NC(=O)Nc4cccc5ccccc45)cccc3C(=O)N([C@@H](C)CO)C[C@H]2C)cc1	-0.6	nt	2.3	nt	nt	nt	nt	nt
CO[C@H]1CN(C)C(=O)c2ccc(NS(=O)(=O)c3cccc(F)c3)cc2OC[C@@H](C)N(Cc2cc(F)ccc2F)C[C@H]1C	1.5	nt	0.4	-9.0	nt	nt	nt	nt
C[C@@H]1CN([C@H](C)CO)C(=O)c2cc(NC(=O)C3CCCCC3)ccc2O[C@@H](C)CCCCO[C@@H]1CN(C)Cc1ccncc1	2.9	104.6*	3.1	-21.6	56.2	10.6	-13.0	-6.5
C(=C\c1ccc(C2[C@@H]3CN(Cc4ccccn4)C[C@H]2N3)cc1)/c1ccccc1 (stereo partly specified)	0.1	nt	nt	-75.8	nt	nt	nt	nt
C[C@@H]1CCCCO[C@@H](CN(C)C(=O)C2CCCCC2)[C@@H](C)CN([C@@H](C)CO)C(=O)c2cc(NS(=O)(=O)c3cccs3)ccc2O1	-1.8	109.7*	3.0	-41.5	46.2	10.3	-2.4	9.7
CC(C)CC#Cc1ccc([C@H]2[C@@H](CO)N3CCCCN(C(=O)Nc4ccccc4)C[C@@H]23)cc1	-1.1	105.8*	nt	-3.7	98.3*	102.9*	20.6	86.6*
C[C@H]1CN([C@@H](C)CO)S(=O)(=O)c2ccc(C#CC(C)(C)O)cc2O[C@H]1CN(C)Cc1ccc(-c2ccccc2)cc1	-0.2	124.3*	nt	-64.8	95.9*	113.4*	114.4*	105.4*
C[C@@H]1CN([C@@H](C)CO)C(=O)c2cc(NS(=O)(=O)c3ccc(Cl)cc3)ccc2O[C@@H](C)CCCCO[C@H]1CN(C)Cc1ccncc1	2.5	?	nt	-7.0	101.8*	37.6	-11.5	16.3
